The results in this text go back to ChEMBL document CHEMBL2062448, “A substituted 3,4-dihydropyrimidinone derivative (compound D22) prevents inflammation mediated neurotoxicity; role in microglial activation in BV-2 cells” (Bioorg Med Chem Lett, 2012).

Calls of active or inactive are those of the source. No cut-off for these calls is given here.

Series [1] relates to BV-2. In words: Antineuroinflammatory activity in […] cells assessed as inhibition of LPS-induced nitric oxide production at 5 to 20 uM treated 30 mins before LPS challenge measured after 24 hrs by Griess reaction. In kind it is functional, cell-based. The essentials:
(§1)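 BV-2 cells at 3 × 10⁴ cells/well in DMEM with 5% FBS at 37 °C, 5% CO₂. Cells were pretreated 30 min, then given LPS 100 ng/ml for 24 h. Supernatant was mixed 1:1 with Griess reagent (1% sulfanilamide, 0.1% naphthylethylenediamine in 5% phosphoric acid). Absorbance at 570 nm was read after 10 min against a sodium nitrite standard.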
Background: Nitrite, measured by Griess reagent, commonly stands in for NO production.

The test system of series [2] is BV-2. Kind of series: Antineuroinflammatory activity in […] cells assessed as inhibition of LPS-induced nitric oxide production at 10 uM treated 30 mins before LPS challenge measured after 24 hrs by Griess reaction. The series is classed as functional. An outline of the steps:
as §1

Series [3] has as its system BV-2. Kind of series: Cytotoxicity against LPS-induced […] cells assessed as cell viability after 24 hrs by MTT assay. In kind it is cell-based. The settings on record: bv-2, 24 h. An outline of the steps: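 BV-2 viability measured by MTT after 30 min pretreatment with 5, 10 or 20 µM, followed by LPS 100 ng/ml for 24 h. Mean ± S.E.M. of three independent experiments.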
(Tetrazolium dyes change colour on reduction, which living cells bring about.)

The subject of series [4] is BV-2. Kind of series: Antineuroinflammatory activity in […] cells assessed as inhibition of LPS-induced PGE2 production at 5 to 20 uM treated 30 mins before LPS challenge measured after 24 hrs by competitive enzyme immunoassay. The series is classed as functional, cell-based. An outline of the steps: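 BV-2 cells plated at 1.5 × 10⁶ cells/well and pretreated with 5, 10 or 20 µM for 30 min. LPS 100 ng/ml was then added for 24 h. PGE₂ in medium was measured by competitive enzyme immunoassay kit. Mean ± S.E.M. of three independent experiments.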

In series [5] the test system is BV-2. In words: Antineuroinflammatory activity in […] cells assessed as inhibition of LPS-induced iNOS expression at 5 to 20 uM after 6 hrs by Western blot analysis. The series is classed as functional, cell-based. An outline of the steps: (§2)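 BV-2 cells exposed to LPS 100 ng/ml with or without 5–20 µM for 6 h. Lysates were run on 8–12% SDS-PAGE and transferred to nitrocellulose. Blots were probed 12 h for iNOS or COX-2, then HRP secondary 1 h at room temperature, ECL detection and densitometry. Three independent experiments.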
Background: In western blotting, separated proteins are transferred to a membrane and probed.

For series [6], the system named is BV-2. Kind of series: Antineuroinflammatory activity in […] cells assessed as inhibition of LPS-induced COX2 expression at 5 to 20 uM after 6 hrs by Western blot analysis. In kind it is functional, cell-based. An outline of the steps: as §2
Series [7] has as its system BV-2. In words: Antineuroinflammatory activity in […] cells assessed as inhibition of LPS-induced TNFalpha production treated 30 mins before LPS challenge measured after 24 hrs by ELISA. In kind it is functional, cell-based. The essentials: (§3)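 BV-2 cells plated at 1.5 × 10⁶ cells/well and pretreated for 30 min. Cells were then exposed to LPS 100 ng/ml for 24 h. IL-1β and TNF-α in culture medium were quantified by immunoassay kit. Mean ± S.E.M. of three independent experiments.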

Series [8] relates to BV-2. In words: Inhibition of LPS-induced ERK kinase phosphorylation in […] cells after 30 mins by Western blot analysis. The series is classed as cell-based. The essentials:
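BV-2 cells exposed to LPS 100 ng/ml with or without 5–20 µM for 30 min. Lysates were run on 8–12% SDS-PAGE and transferred to nitrocellulose. Blots were probed 12 h for phospho-p38, -JNK or -ERK, then HRP secondary 1 h at room temperature, ECL detection and densitometry.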

The subject of series [9] is N2a. Kind of series: Antineuroinflammatory activity in LPS-stimulated […] cells in conditioned media assessed as inhibition of DNA fragmentation in […] cells treated 30 mins before LPS challenge measured after 24 hrs by Gel electrophoresis. The series is classed as functional, cell-based. An outline of the steps: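 BV-2 cells pretreated with 5, 10 or 20 µM for 30 min, then stimulated with LPS 100 ng/ml for 24 h. Conditioned media were applied to N2a cells for 24 h. Cells were scraped and pelleted at 7500 rpm for 5 min. DNA fragmentation was resolved by gel electrophoresis alongside vehicle CM and LPS-with-vehicle CM lanes.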

Series [10] concerns N2a. In words: Antineuroinflammatory activity in LPS-stimulated […] cells in conditioned media assessed as recovery of Bcl-2 expression in […] cells treated 30 mins before LPS challenge measured at 5 to 20 uM after 24 hrs by Western blot analysis. In kind it is functional, cell-based. An outline of the steps: (§4)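 BV-2 cells pretreated with 5, 10 or 20 µM for 30 min, then LPS 100 ng/ml for 24 h. Conditioned media were collected and applied to N2a cells for 24 h. Lysates were run on 8–12% SDS-PAGE and transferred to nitrocellulose. Blots were probed 12 h with primary antibodies (cleaved caspase-3, Bax, Bcl-2), then HRP secondary 1 h at room temperature, ECL detection and densitometry. Mean ± S.E.M. of three independent experiments.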

For series [11], the system named is N2a. In words: Antineuroinflammatory activity in LPS-stimulated […] cells in conditioned media assessed as inhibition of Bax expression in […] cells treated 30 mins before LPS challenge measured at 5 to 20 uM after 24 hrs by Western blot analysis. The series is classed as functional, cell-based. An outline of the steps: as §4
Series [12] relates to N2a. Kind of series: Antineuroinflammatory activity in LPS-stimulated […] cells in conditioned media assessed as inhibition of caspase-3 activation in […] cells treated 30 mins before LPS challenge measured at 5 to 20 uM after 24 hrs by Western blot analysis. The series is classed as functional, cell-based. An outline of the steps: as §4
Series [13] has as its system N2a. In words: Antineuroinflammatory activity in LPS-stimulated […] cells in conditioned media assessed as inhibition of […] cell death treated 30 mins before LPS challenge measured after 24 hrs by MTT assay. The series is classed as functional, cell-based. An outline of the steps: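 BV-2 cells (DMEM, 5% FBS) pretreated with 5, 10 or 20 µM for 30 min, then LPS 100 ng/ml for 24 h. Conditioned media were transferred to N2a cells (DMEM, 10% FBS) for 24 h, and N2a viability was read by MTT. Mean ± S.E.M. of three independent experiments; one-way ANOVA with Tukey post test.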

Series [14] has as its system BV-2. In words: Antineuroinflammatory activity in […] cells assessed as inhibition of LPS-induced IL-1beta production treated 30 mins before LPS challenge measured after 24 hrs by ELISA. The series is classed as functional, cell-based. The essentials:
as §3

Series [15] concerns c-Jun N-terminal kinase, JNK (Mus musculus). Kind of series: Inhibition of LPS-induced JNK kinase phosphorylation in mouse BV2 cells after 30 mins by Western blot analysis. The settings on record: BV-2.
The test system of series [16] is MAP kinase p38 (Mus musculus). Kind of series: Inhibition of LPS-induced p38 kinase phosphorylation in mouse BV2 cells after 30 mins by Western blot analysis. The settings on record: BV-2.

`CCOC(=O)C1=C(C)NC(=O)NC1c1cccc(Oc2ccccc2)c1` (stereo not drawn): in the series on BV-2 [1], the inhibition result was “Active”.
On the same count and under the same terms, as for `CCOC(=O)C1=C(C)NC(=O)NC1c1cc(Cl)ccc1O` (stereo not drawn), the entry is “Active”.
Take `CCOC(=O)C1=C(C)NC(=S)NC1c1cccc(Oc2ccccc2)c1` (stereo not drawn): the inhibition at 10 µM in the series on BV-2 [2] (Mus musculus, BV-2, read-out: INH) was found to be 51%. Also, in the series on BV-2 [3], the Activity result is recorded as “Non-toxic”. Besides, the inhibition entry in the series with BV-2 [4], in the series with BV-2 [5], in the series on BV-2 [6], in the series on N2a [9], in the series on N2a [11] and in the series on N2a [12] was “Active” each time. For the same compound, the inhibition result with N2a [13] was “Active”. In addition, the inhibition result (in the series on BV-2 [7]; with BV-2 [8]; with BV-2 [14]; in [15]; in [16]) was “Dose-dependent effect” each time. For the same compound, the result with N2a [10] was Active.
Turning to `O=c1cc(-c2ccccc2)oc2cc(O)cc(O)c12`, in the series with BV-2 [2], the inhibition entry was “Active”.
